Source: the RNAGym collection of RNA variant scans (doi:10.1002/anie.201605470)

B1: Osa-1-4 twister ribozyme (parent)
chain: CCGCCUAACACUGCCAAUGCCGGUCCCAAGCCCGGAUAAAAGUGGAGGGGGCGG

Variants of: B1
Experiment: self-cleavage, relative activity (ratio to wild type); higher = more cleavage; co-transcriptional
In short: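 The 48 positions downstream of the cleavage site in a 54-nucleotide Oryza sativa twister ribozyme template were synthesised at 97 % wild-type base and 1 % of each other base. The template was transcribed in vitro at 37 °C for 2 h, with self-cleavage allowed during transcription. Reads with or without upstream sequence after deep sequencing marked cleavage status, and relative activity is fraction cleaved normalised to wild type.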

Variant | self-cleavage
CCGCCUAACACGGCCAAUGCCGGUCCCAUGCCCGGAUAAAAGUGGAGGGGGCGG [A29U U12G] | 0.04
CCGCCUAACACAGCCAAUGCCGGUCCCAUGCCCGGAUAAAAGUGGAGGGGGCGG [A29U U12A] | 0.08
CCGCCUAACACCGCCAAUGCCGGUCCCAUGCCCGGAUAAAAGUGGAGGGGGCGG [A29U U12C] | 0.05
CCGCCUAACACUGCCAAUGCCGGUCCCAAACCCGGAUAAAAGUGGAGCGGGCGG [G30A G48C] | 0.02
CCGCCUAACACUGCCAAUGCCGGUCCCAAACCCGGAUAAAAGUGGAGUGGGCGG [G30A G48U] | 0.01
CCGCCUAACACUGCCAAUGCCGGUCCCAAACCCGGAUAAAAGUGGAGAGGGCGG [G30A G48A] | 0.01
CCGCCUAACACUGCCAAUGCCGGUCCCAUGCCCGGAUAAAAGUGGAGGGGGCGU [A29U G54U] | 0.27
CCGCCUAACACUGCCAAUGCCGGUCCCAUGCCCGGAUAAAAGUGGAGGGGGCGC [A29U G54C] | 0.06
CCGCCUAACACUGCCAAUGCCGGUCCCAUGCCCGGAUAAAAGUGGAGGGGGCGA [A29U G54A] | 0.09
CCGCCUAACACUGCCAAUGCCGGUCCCAUGCCCGGAGAAAAGUGGAGGGGGCGG [A29U U37G] | 0.23
CCGCCUAACACUGCCAAUGCCGGUCCCAUGCCCGGAAAAAAGUGGAGGGGGCGG [A29U U37A] | 0.16
CCGCCUAACACUGCCAAUGCCGGUCCCAUGCCCGGACAAAAGUGGAGGGGGCGG [A29U U37C] | 0.14
CCGCCUAACACUGCCAAUGCCGGUCCCAAACCCGUAUAAAAGUGGAGGGGGCGG [G30A G35U] | 0.04
CCGCCUAACACUGCCAAUGCCGGUCCCAAACCCGAAUAAAAGUGGAGGGGGCGG [G30A G35A] | 0.05
CCGCCUAACACUGCCAAUGCCGGUCCCAAACCCGCAUAAAAGUGGAGGGGGCGG [G30A G35C] | 0.03
CCGCCUAACACUGCCAAUGCCGGUCCCAACCCCGGAUAAAAGUGGAGCGGGCGG [G30C G48C] | 0.02
CCGCCUAACACUGCCAAUGCCGGUCCCAACCCCGGAUAAAAGUGGAGAGGGCGG [G30C G48A] | 0.02
CCGCCUAACACUGCCAAUGCCGGUCCCAACCCCGGAUAAAAGUGGAGUGGGCGG [G30C G48U] | 0.02
CCGCCUAACACUGCCAAUGCCGGUCCCAAACCCGGAUAAAAGUGGAGGGGGCGU [G30A G54U] | 0.06
CCGCCUAACACUGCCAAUGCCGGUCCCAAACCCGGAUAAAAGUGGAGGGGGCGA [G30A G54A] | 0.05
CCGCCUAACACUGCCAAUGCCGGUCCCAAACCCGGAUAAAAGUGGAGGGGGCGC [G30A G54C] | 0.04
CCGCCUAACACUGCCAAUGCCGGUCCCAAACCCGGAUAAAAGUGGAGGGGGCGG [G30A] | 0.04
CCGCCUAACACUGCCAAUGCCGGUCCCAACCCCGGAUAAAAGUGGAGGGGGCGG [G30C] | 0.04
CCGCCUAACACUGCCAAUGCCGGUCCCAACCCCGGAUAAAAGUGCAGGGGGCGG [G30C G45C] | 0.02
CCGCCUAACACUGCCAAUGCCGGUCCCAACCCCGGAUAAAAGUGUAGGGGGCGG [G30C G45U] | 0.02

Variant | self-cleavage
CCGCCUAACACUGCCAAUGCCGGUCCCAACCCCGGAUAAAAGUGAAGGGGGCGG [G30C G45A] | 0.03
CCGCCUAACACUGCCAAUGCCGGUCCCAAACCCUGAUAAAAGUGGAGGGGGCGG [G30A G34U] | 0.04
CCGCCUAACACUGCCAAUGCCGGUCCCAAACCCAGAUAAAAGUGGAGGGGGCGG [G30A G34A] | 0.11
CCGCCUAACACUGCCAAUGCCGGUCCCAAACCCCGAUAAAAGUGGAGGGGGCGG [G30A G34C] | 0.05
CCGCCUAACACUGCCAAUGCCGGUCCCAUGCCCGGAUAAAAGCGGAGGGGGCGG [A29U U43C] | 0.06
CCGCCUAACACUGCCAAUGCCGGUCCCAUGCCCGGAUAAAAGGGGAGGGGGCGG [A29U U43G] | 0.08
CCGCCUAACACUGCCAAUGCCGGUCCCAUGCCCGGAUAAAAGAGGAGGGGGCGG [A29U U43A] | 0.06
CCGCCUAACACUGCCAAUGCCGGGCCCAAACCCGGAUAAAAGUGGAGGGGGCGG [G30A U24G] | 0.01
CCGCCUAACACUGCCAAUGCCGGCCCCAAACCCGGAUAAAAGUGGAGGGGGCGG [G30A U24C] | 0.03
CCGCCUAACACUGCCAAUGCCGGACCCAAACCCGGAUAAAAGUGGAGGGGGCGG [G30A U24A] | 0.03
CCGCCUAACACUGCCAAUGCCGGUCCCAUGCCCGGAUAAAAGUGGAGGGGGCCG [A29U G53C] | 0.04
CCGCCUAACACUGCCAAUGCCGGUCCCAUGCCCGGAUAAAAGUGGAGGGGGCUG [A29U G53U] | 0.06
CCGCCUAACACUGCCAAUGCCGGUCCCAACCCCGGAUAAAAUUGGAGGGGGCGG [G30C G42U] | 0.02
CCGCCUAACACUGCCAAUGCCGGUCCCAACCCCGGAUAAAACUGGAGGGGGCGG [G30C G42C] | 0.04
CCGCCUAACACUGCCAAUGCCGGUCCCAACCCCGGAUAAAAAUGGAGGGGGCGG [G30C G42A] | 0.04
CCGCCUAACACUGCCAAAGCCGGUCCCAUGCCCGGAUAAAAGUGGAGGGGGCGG [A29U U18A] | 0.12
CCGCCUAACACUGCCAACGCCGGUCCCAUGCCCGGAUAAAAGUGGAGGGGGCGG [A29U U18C] | 0.13
CCGCCUAACACUGCCAAGGCCGGUCCCAUGCCCGGAUAAAAGUGGAGGGGGCGG [A29U U18G] | 0.25
CCGCCUAACACUGCCAAUGCCGGUCCCAAACCCGGAUAAAAGUGGAGGGCGCGG [G30A G50C] | 0.04
CCGCCUAACACUGCCAAUGCCGGUCCCAAACCCGGAUAAAAGUGGAGGGUGCGG [G30A G50U] | 0.04
CCGCCUAACACUGCCAAUGCCGGUCCCAAACCCGGAUAAAAGUGGAGGGAGCGG [G30A G50A] | 0.04
CCGCCUAACACUGCCAAUGCCGGUCCCAACCCCGGAUAAAAGUGGAGGCGGCGG [G30C G49C] | 0.02
CCGCCUAACACUGCCAAUGCCGGUCCCAACCCCGGAUAAAAGUGGAGGUGGCGG [G30C G49U] | 0.02
CCGCCUAACACUGCCAAUGCCGGUCCCAACCCCGGAUAAAAGUGGAGGAGGCGG [G30C G49A] | 0.02
